According to the RNAGym collection of RNA variant scans (doi:10.1038/nmeth.2970):

B1: NELF-E aptamer (parent)
chain: CCCAACGACUGCCGAGCGAGAUUACGCUUGAGCGCCCCACUGAGGAUGCCCACGGGCGAUUGGGGCACGG

Variants of: B1
Assay: HiTS-RAP
Settings: with NELF-E (Drosophila)
Method in brief: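 Aptamer DNA templates bearing a T7 promoter and a ter site were sequenced on an Illumina GAIIx flowcell. T7 RNA polymerase then transcribed them in situ, and GST-Tus halted transcription over 30 minutes at 37°C. After a 30-minute room-temperature equilibration with NELF-E-mOrange at 0.064 to 1000 nM in HEPES binding buffer, clusters were imaged, using only the first binding curve. Intensities normalised to sequencing intensity were averaged per sequence and fitted with weighted Hill fits to give Kd, retaining only fits whose variance stayed under 1,000,000.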

Variant	Kd [nM]
CCCAACGACUGGCGAGCGAGAUUACGCUCGAGCGCCCCACUGAGGAUGCCCACGGGCGAUUGGGGCACGG	6.33
CCCAACGACUGGCGAGCGAGAUUACGCUAGAGCGCCCCACUGAGGAUGCCCACGGGCGAUUGGGGCACGG	5.65
CCCAACGACUGGCGAGCGAGAUUACGCUGGAGCGCCCCACUGAGGAUGCCCACGGGCGAUUGGGGCACGG	5.61
CCCAACGACUGUCGAGCGAGAUUGCGCUUGAGCGCCCCACUGAGGAUGCCCACGGGCGAUUGGGGCACGG	5.74
CCCAACGACUGCAGAGCGAGAUUACGCUUGAGCGCCCCACUGAGGAUGCCCACGGGCGAUUGGGGCACGG	5.28
CCCAACGACUGGCGAGCGAGAUCACGCUUGAGCGCCCCACUGAGGAUGCCCACGGGCGAUUGGGGCACGG	3.97
CCCAACGACUGGCGAGCGAGAUGACGCUUGAGCGCCCCACUGAGGAUGCCCACGGGCGAUUGGGGCACGG	5.85
CCCAACGACUGGCGAGCGAGAUUACGCUUGAGCGCCCCACUGAGGAUGCCCGCGGGCGAUUGGGGCACGG	5.15
CCCAACGACUGGCGAGCGAGAUUACGCUUGAGCGCCCCACUGAGGAUGCCCUCGGGCGAUUGGGGCACGG	16.2
CCCAACGACUGGCGAGCGAGAUUACUCUUGAGCGCCCCACUGAGGAUGCCCACGGGCGAUUGGGGCACGG	5.65
CCCAACGACUGGCGAGCGAGAUUACACUUGAGCGCCCCACUGAGGAUGCCCACGGGCGAUUGGGGCACGG	4.12
CCCAACGACUGGCGAGCGAGAUUACGCUUGAGCGCCCCACUGAGGGUGCCCACGGGCGAUUGGGGCACGG	44.8
CCCAACGACUGGCGAGCGAGACUACGCUUGAGCGCCCCACUGAGGAUGCCCACGGGCGAUUGGGGCACGG	6.9
CCCAACGACUGGCGAGCGAGAGUACGCUUGAGCGCCCCACUGAGGAUGCCCACGGGCGAUUGGGGCACGG	5.79
CCCAACGACUGGCGAGCGAGAUUACGCUUGAGCGCCCCACUGAGGAUGCCCACGGGCGAUUGGGUCACGG	8.23
CCCAACGACUGGCGAGCGAGAUUACGCUUGAGCGCCCCACUGAGGAUGCCCACAGGCGAUUGGGGCACGG	18.2
CCCAACGACUGGCGAGCGAGAUUACGCUUGAGCGCCCCACUGAGGAUGCCCACGGGCGAUUGUGGCACGG	13.7
CCCAACGACUGGCGAGCGAGUUUACGCUUGAGCGCCCCACUGAGGAUGCCCACGGGCGAUUGGGGCACGG	6.04
CCCAACGACUGGCGAGCGAGGUUACGCUUGAGCGCCCCACUGAGGAUGCCCACGGGCGAUUGGGGCACGG	7.12

Variant	Kd [nM]
CCCAACGACUGUCGAGCGGGAUUACGCUUGAGCGCCCCACUGAGGAUGCCCACGGGCGAUUGGGGCACGG	5.36
CCCAACGACUGUCGAGCGAGAUUACGCUUGAGCACCCCACUGAGGAUGCCCACGGGCGAUUGGGGCACGG	5.3
CCCAACGACUGGCGAGCGAGAUUACGCUUGAGCGCCCCACUGAGGAUGCCCACGGGCGAUAGGGGCACGG	39.1
CCCAACGACUGUUGAGCGAGAUUACGCUUGAGCGCCCCACUGAGGAUGCCCACGGGCGAUUGGGGCACGG	3.39
CCCAACGACUGUGGAGCGAGAUUACGCUUGAGCGCCCCACUGAGGAUGCCCACGGGCGAUUGGGGCACGG	5.4
CCCAACGACUGGCGAUCGAGAUUACGCUUGAGCGCCCCACUGAGGAUGCCCACGGGCGAUUGGGGCACGG	7.23
CCCAACGACUGGCGAGCGAGAUUACGCUUGAGCGCCCCACUAAGGAUGCCCACGGGCGAUUGGGGCACGG	39.8
CCCAACGACUGUCGAGCGAGAGUACGCUUGAGCGCCCCACUGAGGAUGCCCACGGGCGAUUGGGGCACGG	5.99
CCCAACGACUGGCGAGCGAGAUUACGCUUGAGCGCCCCACUGAGGAGGCCCACGGGCGAUUGGGGCACGG	8.13
CCCAACGACUGUCGAGCGAGAUUACGCUGGAGCGCCCCACUGAGGAUGCCCACGGGCGAUUGGGGCACGG	5.46
CCCAACGACUGGGGAGCGAGAUUACGCUUGAGCGCCCCACUGAGGAUGCCCACGGGCGAUUGGGGCACGG	5.01
CCCAACGACUGGUGAGCGAGAUUACGCUUGAGCGCCCCACUGAGGAUGCCCACGGGCGAUUGGGGCACGG	5.88
CCCAACGACUGGCGAGUGAGAUUACGCUUGAGCGCCCCACUGAGGAUGCCCACGGGCGAUUGGGGCACGG	7.01
CCCAACGACUGGCGAGGGAGAUUACGCUUGAGCGCCCCACUGAGGAUGCCCACGGGCGAUUGGGGCACGG	5.66
CCCAACGACUGGCGAGCGAGAUUACGCUUGAGCGCCCCACUGAGGAUGCCCACGGGCGGUUGGGGCACGG	57.4
CCCAACGACUGUCGAGCGAGAUGACGCUUGAGCGCCCCACUGAGGAUGCCCACGGGCGAUUGGGGCACGG	5.04
CCCAACGACUGGCGAGCGAGAUUACGCUUGAGCGCCCCACUGAGGAUGCCCACGGGCGAUUGGAGCACGG	8.49
CCCAACGACUGUCGAGCGAGAUUACGCUUGAGCGCCCCACGGAGGAUGCCCACGGGCGAUUGGGGCACGG	6.2
CCCAACGACUGGCGAGCGAGAUUACGCUUGAGCGCCCCACUGGGGAUGCCCACGGGCGAUUGGGGCACGG	26.1
